From ChEMBL document CHEMBL4316620, “Dihydropyrrolones as bacterial quorum sensing inhibitors” (Bioorg Med Chem Lett, 2019) come the findings set out here.

SMILES strings stand for the structures. Calls of active or inactive are those of the source. The calls are words filed in the database; no cut-off is given here.

For assay [1], the system named is Pseudomonas aeruginosa. Put plainly: Toxicity in Pseudomonas aeruginosa MH602 PlasB::gfp assessed as inhibition of bacterial growth at 31.25 uM incubated for 15 hrs by spectrophotometry. The conditions noted are these: MH602, 15 h, read-out: GI. The format is organism-based.
Assay [2] is described as follows: Inhibition of quorum sensing system in Pseudomonas aeruginosa MH602 PlasB::gfp at 125 uM incubated for 15 hrs by GFP reporter gene assay. The gist of the method: (§1)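 Reporter strain P. aeruginosa PlasB::gfp (PAMH602) makes its own AHL; lasB promoter drives GFP-ASV. Cultures incubated with compound over 250–31.25 µM at 37 °C for 15 h, then GFP fluorescence read at 535 nm. QSI expressed as % relative to untreated PAMH602 negative control. Furanone positive control.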
(In a reporter assay the amount or activity of a reporter protein is the signal.)

Assay [3] has as its system Pseudomonas aeruginosa. Put plainly: Toxicity in Pseudomonas aeruginosa MH602 PlasB::gfp assessed as inhibition of bacterial growth at 250 uM incubated for 15 hrs by spectrophotometry. The format is organism-based. The conditions noted are these: MH602, 15 h, read-out: GI.
Assay [4] is described as follows: Inhibition of quorum sensing system in Pseudomonas aeruginosa MH602 PlasB::gfp at 31.25 uM incubated for 15 hrs by GFP reporter gene assay. The gist of the method: as §1
For assay [5], the system named is Pseudomonas aeruginosa. The assay can be described thus: Toxicity in Pseudomonas aeruginosa MH602 PlasB::gfp assessed as inhibition of bacterial growth at 62.5 uM incubated for 15 hrs by spectrophotometry. The format is organism-based. As to conditions: MH602, 15 h, read-out: GI.
Assay [6] deals with Pseudomonas aeruginosa. The assay can be described thus: Inhibition of biofilm formation in Pseudomonas aeruginosa PAO1 at 250 uM incubated for 6 hrs by crystal violet staining based method. The format is functional. As to conditions: for inhibition at 250 µM: PAO1, 6 h. The gist of the method:
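P. aeruginosa PA01 biofilm. Cultures grown with or without test compound for 6 h. Biofilm biomass quantified by crystal violet staining (OD550). % inhibition calculated relative to DMSO control.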

In assay [7] the test system is Pseudomonas aeruginosa. The assay can be described thus: Toxicity in Pseudomonas aeruginosa MH602 PlasB::gfp assessed as inhibition of bacterial growth at 125 uM incubated for 15 hrs by spectrophotometry. It counts as organism-based. As to conditions: MH602, 15 h, read-out: GI.
Assay [8] in a line: Inhibition of quorum sensing system in Pseudomonas aeruginosa MH602 PlasB::gfp at 250 uM incubated for 15 hrs by GFP reporter gene assay. In outline: as §1
Assay [9] in a line: Inhibition of quorum sensing system in Pseudomonas aeruginosa MH602 PlasB::gfp at 62.5 uM incubated for 15 hrs by GFP reporter gene assay. In outline:
as §1

Turning to `C=C1C(c2ccc(Br)cc2)=CC(=O)N1c1ccc(F)cc1`, the inhibition at 31.25 µM in the assay on Pseudomonas aeruginosa [1] was at most 15%. The inhibition came out at 49.7% in assay [2], 9.23% in [4], 57.9% in [8] and 34.5% in assay [9]. The inhibition at 250 µM in the assay with Pseudomonas aeruginosa [3] is at most 15%; in the assay on Pseudomonas aeruginosa [6], 27.7%. Besides, the inhibition at 62.5 µM in the assay with Pseudomonas aeruginosa [5] is at most 15%. Also, the inhibition at 125 µM with Pseudomonas aeruginosa [7] is at most 15%.

As for `C=C1C(c2ccc(Br)cc2)=CC(=O)N1c1ccc(S(C)(=O)=O)cc1`, the inhibition at 31.25 µM with Pseudomonas aeruginosa [1] is at most 15%. Further, the inhibition in assay [2] turned out to be 58.1%; in [4], 11.2%; in assay [8], 58.7%; in [9], 31.3%. The values for the inhibition at 250 µM with Pseudomonas aeruginosa [3] and in the assay on Pseudomonas aeruginosa [6] were 15 to 30% and 10.3%, respectively. Also, in the assay with Pseudomonas aeruginosa [5], the inhibition at 62.5 µM was at most 15%. For the same compound, the inhibition at 125 µM with Pseudomonas aeruginosa [7] is at most 15%.

With `C=C1NC(=O)C=C1c1ccccc1`, the inhibition at 31.25 µM with Pseudomonas aeruginosa [1] was at most 15%. Also, the inhibition in [2] is 59%; in assay [4], 19.6%; in assay [8], 71.5%; in [9] it was 31.6%. Further, the inhibition at 250 µM is at most 15% in the assay with Pseudomonas aeruginosa [3] and 47.6% in the assay with Pseudomonas aeruginosa [6]. In addition, in the assay with Pseudomonas aeruginosa [5], the inhibition at 62.5 µM is at most 15%. Further, the inhibition at 125 µM with Pseudomonas aeruginosa [7] is at most 15%.

With `C=C1NC(=O)C=C1c1cccc(Cl)c1`, the inhibition at 31.25 µM in the assay with Pseudomonas aeruginosa [1] was at most 15%. The inhibition in [2] was found to be 69.4%; in assay [4], 26.3%; in assay [8], 73.3%; in assay [9] it was 54.7%. Besides, the inhibition at 250 µM was at most 15% with Pseudomonas aeruginosa [3] and 47.3% in the assay on Pseudomonas aeruginosa [6]. The inhibition at 62.5 µM in the assay with Pseudomonas aeruginosa [5] was at most 15%. Moreover, the inhibition at 125 µM in the assay on Pseudomonas aeruginosa [7] was at most 15%.

As to `C=C1C(c2ccc(Br)cc2)=CC(=O)N1c1ccccc1`, in the assay on Pseudomonas aeruginosa [1], the inhibition at 31.25 µM is at most 15%. Further, the inhibition amounted to 62% in [2], 22% in assay [4], 78.6% in assay [8] and 39.2% in assay [9]. Also, the results for the inhibition at 250 µM in the assay on Pseudomonas aeruginosa [3] and in the assay on Pseudomonas aeruginosa [6] were 15 to 30% and 35.2%, respectively. The inhibition at 62.5 µM in the assay with Pseudomonas aeruginosa [5] was at most 15%. Also, the inhibition at 125 µM in the assay on Pseudomonas aeruginosa [7] was at most 15%.

In the case of `O=C1C=C(Br)/C(=C/Br)O1`, the inhibition at 31.25 µM in the assay on Pseudomonas aeruginosa [1] fell in the range of 15 to 30%. Besides, the inhibition is 83.1% in assay [2], 65.9% in assay [4], 87.5% in assay [8] and 77% in assay [9]. For the same compound, the inhibition at 250 µM with Pseudomonas aeruginosa [3] is over 30%; with Pseudomonas aeruginosa [6], 87.9%. Further, in the assay on Pseudomonas aeruginosa [5], the inhibition at 62.5 µM was over 30%. In addition, the inhibition at 125 µM in the assay with Pseudomonas aeruginosa [7] was over 30%.

For `C=C1C(c2ccc(Br)cc2)=CC(=O)N1c1ccc(Br)cc1`, in the assay with Pseudomonas aeruginosa [1], the inhibition at 31.25 µM is at most 15%. The inhibition in assay [2] was determined as 50.5%; in assay [4] it was 8.81%; in assay [8] it was 54.3%; in [9] it was 40.4%. In addition, the inhibition at 250 µM in the assay with Pseudomonas aeruginosa [3] was at most 15%; with Pseudomonas aeruginosa [6] it was 17%. In the assay with Pseudomonas aeruginosa [5], the inhibition at 62.5 µM is at most 15%. The inhibition at 125 µM in the assay on Pseudomonas aeruginosa [7] is at most 15%.

In the case of `C=C1NC(=O)C=C1c1ccc(Cl)cc1`, in the assay on Pseudomonas aeruginosa [1], the inhibition at 31.25 µM is at most 15%. Further, the inhibition in assay [2] was determined as 64.6%; in assay [4], 33.3%; in [8] it was 73.8%; in assay [9], 49.4%. Besides, the inhibition at 250 µM is at most 15% in the assay on Pseudomonas aeruginosa [3] and 60.9% in the assay on Pseudomonas aeruginosa [6]. Also, the inhibition at 62.5 µM in the assay with Pseudomonas aeruginosa [5] is at most 15%. Further, the inhibition at 125 µM with Pseudomonas aeruginosa [7] was at most 15%.

Consider `C=C1C(c2ccccc2F)=CC(=O)N1c1cccc(C)c1`, for which the inhibition at 31.25 µM in the assay on Pseudomonas aeruginosa [1] was at most 15%. The inhibition was determined as 39.7% in assay [2], 25.3% in [4], 59.1% in [8] and 25.5% in assay [9]. Besides, the inhibition at 250 µM in the assay on Pseudomonas aeruginosa [3] was at most 15%; with Pseudomonas aeruginosa [6], 42%. Also, the inhibition at 62.5 µM in the assay on Pseudomonas aeruginosa [5] is at most 15%. The inhibition at 125 µM in the assay on Pseudomonas aeruginosa [7] was at most 15%.

In the case of `O=C1C=C(c2ccccc2)CN1`, the inhibition at 31.25 µM in the assay with Pseudomonas aeruginosa [1] is at most 15%. Further, the inhibition in assay [2] is 60.8%; in assay [4], 31.7%; in [8], 57.7%; in [9] it was 32.4%. The inhibition at 250 µM in the assay with Pseudomonas aeruginosa [3] was at most 15%; in the assay with Pseudomonas aeruginosa [6], 14.4%. Further, the inhibition at 62.5 µM in the assay on Pseudomonas aeruginosa [5] is at most 15%. In addition, the inhibition at 125 µM with Pseudomonas aeruginosa [7] is at most 15%.

As to `C=C1NC(=O)C=C1c1ccc(Br)cc1`, in the assay on Pseudomonas aeruginosa [1], the inhibition at 31.25 µM is at most 15%. The inhibition in [2] worked out at 75.2%; in assay [4] it was 63.1%; in [8] it was 82.3%; in assay [9], 66.9%. Besides, the inhibition at 250 µM was 15 to 30% in the assay on Pseudomonas aeruginosa [3] and 62.5% with Pseudomonas aeruginosa [6]. Besides, in the assay with Pseudomonas aeruginosa [5], the inhibition at 62.5 µM is at most 15%. The inhibition at 125 µM in the assay with Pseudomonas aeruginosa [7] was at most 15%.

Regarding `C=C1NC(=O)C=C1c1ccc(OC)cc1`, the inhibition at 31.25 µM in the assay on Pseudomonas aeruginosa [1] was at most 15%. For the same compound, the inhibition was determined as 62.7% in [2], 37% in assay [4], 74.4% in [8] and 44.5% in assay [9]. In addition, the inhibition at 250 µM with Pseudomonas aeruginosa [3] is 15 to 30%; with Pseudomonas aeruginosa [6], 38.8%. In the assay with Pseudomonas aeruginosa [5], the inhibition at 62.5 µM was at most 15%. For the same compound, the inhibition at 125 µM with Pseudomonas aeruginosa [7] is at most 15%.

Consider `O=C1C=C(c2ccc(F)cc2)CN1`, for which the inhibition at 31.25 µM with Pseudomonas aeruginosa [1] was at most 15%. Also, the inhibition stood at 40.2% in assay [2], 27.1% in assay [4], 63% in [8] and 28.7% in assay [9]. Also, in the assay on Pseudomonas aeruginosa [3], the inhibition at 250 µM was at most 15%. Moreover, in the assay with Pseudomonas aeruginosa [5], the inhibition at 62.5 µM is at most 15%. The inhibition result with Pseudomonas aeruginosa [6] is “inactive”. The inhibition at 125 µM in the assay on Pseudomonas aeruginosa [7] was at most 15%.

As for `C=C1C(c2ccccc2F)=CC(=O)N1c1ccc(Br)cc1`, the inhibition at 31.25 µM in the assay on Pseudomonas aeruginosa [1] was at most 15%. The inhibition in assay [2] amounted to 54.9%; in assay [4], 39.7%; in assay [8], 60.7%; in assay [9], 48.4%. Besides, the figures for the inhibition at 250 µM in the assay with Pseudomonas aeruginosa [3] and with Pseudomonas aeruginosa [6] were at most 15% and 49.2%, respectively. In the assay with Pseudomonas aeruginosa [5], the inhibition at 62.5 µM is at most 15%. For the same compound, in the assay with Pseudomonas aeruginosa [7], the inhibition at 125 µM is at most 15%.

`C=C1NC(=O)C=C1c1ccc(C(=O)O)cc1`: in the assay on Pseudomonas aeruginosa [1], the inhibition at 31.25 µM is at most 15%. Further, the inhibition in [2] is 50.8%; in assay [4], 19.6%; in [8], 68%; in [9] it was 33.6%. Moreover, the inhibition at 250 µM in the assay on Pseudomonas aeruginosa [3] is at most 15%; in the assay with Pseudomonas aeruginosa [6], 12.9%. For the same compound, in the assay with Pseudomonas aeruginosa [5], the inhibition at 62.5 µM was at most 15%. Besides, the inhibition at 125 µM with Pseudomonas aeruginosa [7] was at most 15%.

Consider `C=C1C(c2ccccc2F)=CC(=O)N1c1cccc(F)c1`, for which the inhibition at 31.25 µM in the assay on Pseudomonas aeruginosa [1] was at most 15%. Also, the inhibition in [2] was determined as 55.2%; in [4], 24%; in [8] it was 61.1%; in [9] it was 41.8%. Further, the inhibition at 250 µM is at most 15% in the assay on Pseudomonas aeruginosa [3] and 58.9% in the assay on Pseudomonas aeruginosa [6]. For the same compound, the inhibition at 62.5 µM with Pseudomonas aeruginosa [5] is at most 15%. Further, the inhibition at 125 µM in the assay on Pseudomonas aeruginosa [7] is at most 15%.

As for `C=C1C(c2ccccc2F)=CC(=O)N1CCCC`, in the assay with Pseudomonas aeruginosa [1], the inhibition at 31.25 µM was at most 15%. Also, the inhibition in assay [2] came out at 34.2%; in assay [4], 38.2%; in assay [8] it was 55.3%; in assay [9], 33.5%. Also, the inhibition at 250 µM was at most 15% in the assay with Pseudomonas aeruginosa [3] and 52.2% in the assay on Pseudomonas aeruginosa [6]. Besides, in the assay on Pseudomonas aeruginosa [5], the inhibition at 62.5 µM is at most 15%. Besides, the inhibition at 125 µM in the assay on Pseudomonas aeruginosa [7] is at most 15%.
